One test concerns Streptococcus pyogenes. Put plainly: Antimicrobial activity against Streptococcus pyogenes Stpy_8668 isolate. The class given is functional.
Test [1] relates to Bacillus anthracis. In words: Antimicrobial activity against Bacillus anthracis Ames. The class given is functional.
In test [2] the test system is Bacillus anthracis. In words: Antimicrobial activity against Bacillus anthracis HH105-5 isolate. It counts as functional.
For test [3], the system named is Bacillus anthracis. Put plainly: Antimicrobial activity against Bacillus anthracis HH105-6 isolate. The class given is functional.
Test [4] relates to Bacillus anthracis. In words: Antimicrobial activity against Bacillus anthracis HH105-5R isolate. It counts as functional.
Test [5] relates to Bacillus anthracis. In words: Antimicrobial activity against Bacillus anthracis HHT105-5R isolate. It counts as functional.
The subject of test [6] is Bacillus anthracis. In words: Antimicrobial activity against Bacillus anthracis HH113-6R isolate. The class given is functional.
Test [7] is filed under the species Mus musculus. In words: Effect on survival of BALB/c mouse infected with Staphylococcus aureus PGO#172. It counts as functional. The procedure, abridged:
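Mice received a lethal dose of S. aureus PGO#172 (ATCC#29213) by intraperitoneal injection. They were treated with an iv bolus at 1, 5, 10, 25 or 50 mg/kg, in groups of five. Mortality was the endpoint, and ED50 was derived from the dose-response.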

Test [8] concerns Mus musculus. Put plainly: Survival of pulmonary anthrax BALB/c mouse model infected with Bacillus anthracis Ames at 10 mg/kg, sc after 6 days. It counts as functional. The following applies: 144 h, route subcutaneous.
Test [9] concerns Mus musculus. In words: Survival of pulmonary anthrax BALB/c mouse model infected with Bacillus anthracis Ames at 30 mg/kg, sc after 6 days. It counts as functional. To be noted: 144 h, route subcutaneous.
For test [10], the system named is Mus musculus. Put plainly: Survival of pulmonary anthrax BALB/c mouse model infected with Bacillus anthracis Ames at 100 mg/kg, sc after 6 days. It counts as functional. To be noted: 144 h, route subcutaneous.
Test [11] relates to Mus musculus. Put plainly: Survival of pulmonary anthrax BALB/c mouse model infected with Bacillus anthracis Ames at 30 mg/kg, sc twice daily for 6 days. It counts as functional. To be noted: 144 h, route subcutaneous.
The subject of test [12] is Mus musculus. In words: Survival of BALB/c mouse pulmonary challenged with Bacillus anthracis at 10 mg/kg. The class given is functional.
The subject of test [13] is Mus musculus. In words: Survival of BALB/c mouse pulmonary challenged with Bacillus anthracis at 3 mg/kg. It counts as functional.
Test [14] has as its system Mus musculus. Put plainly: Survival of BALB/c mouse pulmonary challenged with Bacillus anthracis at 1 mg/kg. The class given is functional.
Test [15] relates to Mus musculus. In words: Survival of BALB/c mouse pulmonary challenged with Bacillus anthracis at 0.3 mg/kg. It counts as functional.
Test [16] concerns Staphylococcus haemolyticus. In words: Antimicrobial activity against Staphylococcus haemolyticus 602 isolate. It counts as functional. The essentials:
(§1)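 MICs were run by broth microdilution as recommended by NCCLS, in cation-adjusted Mueller-Hinton broth. Compound was serially diluted 2-fold, over a final range of 64 to 0.03 µg/mL after inoculation.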

Test [17] concerns Staphylococcus epidermidis. Put plainly: Antimicrobial activity against Staphylococcus epidermidis 533 isolate. It counts as functional. The essentials: as §1
Test [18] has as its system Staphylococcus aureus. Put plainly: Antimicrobial activity against glycopeptide intermediate resistant Staphylococcus aureus 3793 isolate. It counts as functional. The essentials:
as §1

In test [19] the test system is Staphylococcus aureus. Put plainly: Antimicrobial activity against glycopeptide intermediate resistant Staphylococcus aureus 3798 isolate. The class given is functional. The procedure, abridged: as §1
Test [20] relates to Enterococcus faecium. In words: Antimicrobial activity against vancomycin-susceptible Enterococcus faecium 568 isolate. The class given is functional. The essentials: as §1
In test [21] the test system is Enterococcus faecalis. Put plainly: Antimicrobial activity against vancomycin-susceptible Enterococcus faecalis 559 isolate. It counts as functional. The procedure, abridged: as §1
The subject of test [22] is Enterococcus faecium. In words: Antimicrobial activity against vancomycin-resistant Enterococcus faecium 569 isolate. It counts as functional. The essentials: as §1
The subject of test [23] is Enterococcus faecalis. Put plainly: Antimicrobial activity against vancomycin-resistant Enterococcus faecalis 560 isolate. It counts as functional. The procedure, abridged: as §1
In test [24] the test system is Staphylococcus aureus. Put plainly: Antimicrobial activity against methicillin-resistant Staphylococcus aureus Stau_29213 isolate. The class given is functional. The essentials: as §1
The test system of test [25] is Staphylococcus aureus. Put plainly: Antimicrobial activity against methicillin-resistant Staphylococcus Stau_33591 isolate. It counts as functional. The essentials:
as §1

The test system of test [26] is Staphylococcus aureus. In words: Antimicrobial activity against methicillin-resistant Staphylococcus aureus Stau_b11386 isolate. The class given is functional. The procedure, abridged: as §1
The test system of test [27] is Staphylococcus aureus. Put plainly: Antimicrobial activity against methicillin-resistant Staphylococcus aureus Stau_Mu50-HIP5406 isolate. The class given is functional. The procedure, abridged: as §1
Test [28] deals with Staphylococcus aureus. In words: Antimicrobial activity against methicillin-resistant Staphylococcus aureus Stau_HIP5827 isolate. The class given is functional. The procedure, abridged:
as §1

The subject of test [29] is Enterococcus faecalis. In words: Antimicrobial activity against vancomycin-susceptible Enterococcus faecalis Enfa_29212 isolate. The class given is functional. The procedure, abridged:
as §1

Test [30] relates to Enterococcus faecalis. Put plainly: Antimicrobial activity against vancomycin-resistant Enterococcus faecalis Enfa_t29862 isolate. The class given is functional. The procedure, abridged: as §1
The test system of test [31] is Enterococcus faecalis. In words: Antimicrobial activity against vancomycin-resistant Enterococcus faecalis Enfa_vre-2 isolate. It counts as functional. The procedure, abridged: as §1
The subject of the next test is Escherichia coli. Put plainly: Antimicrobial activity against Escherichia coli Esco_25922 isolate. The class given is functional.
The test system of test [32] is Bacillus anthracis. In words: Protection against Bacillus anthracis challenged BALB/c mouse at 106 mg/kg, iv after 3 days. The class given is functional, organism-based. On the set-up: dose 106 mg/kg.
In test [33] the test system is Mus musculus. In words: Protection against pulmonary anthrax BALB/c mouse model infected with Bacillus anthracis at 135 mg/kg, po after 6 days. The following applies: 144 h. It counts as functional.
The subject of test [34] is Mus musculus. In words: Survival of BALB/c mouse pulmonary challenged with Bacillus anthracis at 114 mg/kg, po. It counts as functional.

Converted amounts (≈) assume the structure as drawn. The source made the active and inactive calls. The calls are words filed in the database; no cut-off is given here. Some results are limits rather than exact numbers.

As a reminder, the MIC is the lowest concentration found to suppress growth. By ED50 is commonly meant the dose that gives a 50% effect, or the effect in half of the subjects. Low values mean greater potency, high ones weaker potency. As to `CN[C@H](CC(C)C)C(=O)N[C@H]1C(=O)N[C@@H](CC(N)=O)C(=O)N[C@H]2C(=O)N[C@H]3C(=O)N[C@H](C(=O)N[C@H](C(=O)NC45CC6CC(CC(C6)C4)C5)c4cc(O)cc(O)c4-c4cc3ccc4O)[C@H](O[C@@H]3C[C@@](C)(N)[C@H](O)[C@@H](C)O3)c3ccc(cc3)Oc3cc2cc(c3O[C@H]2O[C@@H](CO)[C@H](O)[C@@H](O)[C@@H]2O[C@H]2C[C@](C)(N)[C@@H](O)[C@H](C)O2)Oc2ccc(cc2Cl)[C@H]1O`, the minimal inhibitory concentration (MIC) was 0.2 µg/mL (≈ 0.118 µM) in the test on Streptococcus pyogenes; 0.5 µg/mL (≈ 0.296 µM) in the test with Bacillus anthracis [1]; 0.5 µg/mL (≈ 0.296 µM) in the test on Bacillus anthracis [2]; 0.5 µg/mL (≈ 0.296 µM) with Bacillus anthracis [3]; 0.25 µg/mL (≈ 0.148 µM) against Bacillus anthracis [4]; 0.25 µg/mL (≈ 0.148 µM) in the test with Bacillus anthracis [5]. Also, the minimal inhibitory concentration (MIC) against Bacillus anthracis [6] is 0.5 µg/mL (≈ 0.296 µM); in test [16], 0.25 µg/mL (≈ 0.148 µM); in [17] it was 0.25 µg/mL (≈ 0.148 µM); in the test on Staphylococcus aureus [18] it was 1 µg/mL (≈ 0.591 µM); with Staphylococcus aureus [19] it was 2 µg/mL (≈ 1.18 µM); against Enterococcus faecium [20], 0.5 µg/mL (≈ 0.296 µM). Besides, the MIC amounted to 0.5 µg/mL (≈ 0.296 µM) with Enterococcus faecalis [21]; 4 µg/mL (≈ 2.37 µM) in the test with Enterococcus faecium [22]; 8 µg/mL (≈ 4.73 µM) against Enterococcus faecalis [23]; 0.78 µg/mL (≈ 0.461 µM) in the test on Staphylococcus aureus [24]; 0.78 µg/mL (≈ 0.461 µM) in the test with Staphylococcus aureus [25]; 0.78 µg/mL (≈ 0.461 µM) with Staphylococcus aureus [26]. In addition, the MIC against Staphylococcus aureus [27] is 0.4 µg/mL (≈ 0.237 µM); against Staphylococcus aureus [28], 1.56 µg/mL (≈ 0.922 µM); in the test with Enterococcus faecalis [29], 0.4 µg/mL (≈ 0.237 µM); with Enterococcus faecalis [30], 6.25 µg/mL (≈ 3.7 µM); in the test with Enterococcus faecalis [31], 12.5 µg/mL (≈ 7.39 µM); with Escherichia coli it was greater than 50 µg/mL. This compound returned an ED50 in the test filed under Mus musculus [7] of 20.4 mg/kg. The survival at 10 mg/kg in the test with Mus musculus [8] turned out to be 88%; in the test with Mus musculus [12], 85.7%. Also, the survival at 30 mg/kg came out at 88% with Mus musculus [9] and 86% with Mus musculus [11]. In the test on Mus musculus [10], this compound came in with a survival at 100 mg/kg of 100%. This compound had a survival at 3 mg/kg in the test with Mus musculus [13] of 62.5%. Further, in the test with Mus musculus [14], the survival at 1 mg/kg was 50%. The survival at 0.3 mg/kg in the test on Mus musculus [15] was 12.5%.
Regarding `O=C(O)c1cn(C2CC2)c2cc(N3CCNCC3)c(F)cc2c1=O` [CIPROFLOXACIN], the MIC in the test with Bacillus anthracis [2] was 8 µg/mL (≈ 24.1 µM); against Bacillus anthracis [3], 32 µg/mL (≈ 96.6 µM); in the test on Bacillus anthracis [4] it was 4 µg/mL (≈ 12.1 µM); with Bacillus anthracis [5], 8 µg/mL (≈ 24.1 µM); in the test with Bacillus anthracis [6] it was 4 µg/mL (≈ 12.1 µM). In the test on Bacillus anthracis [32], the outcome was Active. The compound further yielded a survival at 30 mg/kg in the test on Mus musculus [9] of 75%. The survival at 135 mg/kg with Mus musculus [33] turned out to be 75%. Also, in the test on Mus musculus [34], the survival at 114 mg/kg was determined as 87.5%.

The values above are taken from ChEMBL document CHEMBL1146231, “Novel semisynthetic derivative of antibiotic Eremomycin active against drug-resistant gram-positive pathogens including Bacillus anthracis” (J Med Chem, 2007).
